Test results reported in ChEMBL document CHEMBL1955721, “Syntheses and cellular investigations of 17(3)-, 15(2)-, and 13(1)-amino acid derivatives of chlorin e(6)” (J Med Chem, 2011).

Experiments:
[1] = system: HEp-2; experiment: Cytotoxicity against human Hep2 cells under dark condition after 18 hrs by celltiter blue assay; assay type: functional, cell-based; settings: HEp-2, 18 h
Summary of the method: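 HEp2 cells (passages 4–15) plated 7500/well and grown 48 h. Two-fold serial dilutions from 400 to 50 µM applied for 18 h in the dark. Medium replaced, then CellTiter Blue added and incubated 4 h. Untreated cells taken as 100% viable, 0.2% saponin-treated as 0%.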

[2] = system: HEp-2; experiment: Cytotoxicity against human Hep2 cells after overnight incubation followed by cells irradiated with 1 J/cm'2 light for 20 mins measured after overnight incubation by celltiter blue assay; assay type: functional, cell-based; settings: HEp-2, light or radiation study
Summary of the method: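 HEp2 cells in 50:50 DMEM:AMEM with 5% FBS, passages 4–15, plated 7500/well and grown 48 h. Loaded overnight at 6.25–100 µM. Medium then swapped for one with 50 mM HEPES pH 7.2. Irradiated 20 min with a 100 W halogen lamp through a 610 nm long-pass filter (~1 J/cm2), IR cut by 10 mm water, plate on ice-water. Incubated overnight at 37 °C, then CellTiter Blue viability read.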

[3] = system: HEp-2; experiment: Ratio of IC50 for cytotoxicity against human Hep2 cells under dark condition to IC50 for human Hep2 cells in presence of 1 J/cm'2 light; assay type: functional
[4] = Drug uptake in human Hep2 cell lysosomes at 10 uM after 18 hrs by fluorescence microscopic analysis; assay type: ADME, cell-based, Lysosome; settings: hep-2, 18 h
Summary of the method: (§1)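 HEp2 cells grown 48 h on glass-bottom wells, then exposed to 10 µM compound for 18 h. Co-stained 30 min at 37 °C with LysoSensor Green 50 nM, MitoTracker Green 250 nM, ER Tracker Blue/White 100 nM or BODIPY FL C5 ceramide. Washed three times with PBS. Organelle sites scored by fluorescence overlay microscopy as major or minor.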

[5] = Drug uptake in human Hep2 cell endoplasmic reticulum at 10 uM after 18 hrs by fluorescence microscopic analysis; assay type: ADME, cell-based; settings: hep-2, 18 h; summary of the method: as §1
[6] = Drug uptake in human Hep2 cell golgi at 10 uM after 18 hrs by fluorescence microscopic analysis; assay type: ADME, cell-based; settings: hep-2, 18 h; summary of the method: as §1
[7] = Drug uptake in human Hep2 cell mitochondria at 10 uM after 18 hrs by fluorescence microscopic analysis; assay type: ADME; settings: hep-2, 18 h; summary of the method: as §1
[8] = system: HEp-2; experiment: Drug uptake in human Hep2 cells at 10 uM measured up to 25 hrs by […]; assay type: ADME, cell-based; settings: hep-2, 24 h, in the assay text read “24 hrs” for “25 hrs”
Summary of the method: (§2)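 HEp2 cells plated 7500/well and grown 48 h. Given 10 µM compound (final DMSO ≤1%, Cremophor 0.1%) for 0, 1, 2, 4, 8, 12 and 24 h. Washed with PBS and lysed in 0.25% Triton X-100. Intracellular compound read by intrinsic fluorescence (ex 355/em 650 nm) in a plate reader and normalized to cell number by CyQuant.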

[9] = system: HEp-2; experiment: Drug uptake in human Hep2 cells at 10 uM after 24 hrs by fluorescence microscopic analysis relative to chlorin e6; assay type: ADME, cell-based; settings: hep-2, 24 h; summary of the method: as §2

SMILES	IC50 [1]	IC50 [2]	Ratio IC50 [3]	Drug uptake [4]	Drug uptake [5]	Drug uptake [6]	Drug uptake [7]	Drug uptake [8]	fold change (FC) [9]
C=Cc1c(C)c2cc3nc(c(CC(=O)OC)c4[nH]c(cc5nc(cc1[nH]2)C(C)=C5CC)c(C)c4C(=O)NCCC(=O)N[C@@H](CC(=O)O)C(=O)O)[C@@H](CCC(=O)OC)[C@@H]3C	384 µM	0.82 µM	468.2	Active	Active	Active	Not Active	Active	
C=Cc1c(C)c2cc3nc(c(CC(=O)OC)c4[nH]c(cc5nc(cc1[nH]2)C(C)=C5CC)c(C)c4C(=O)NCCNC(=O)[C@@H](N)CCCCN)[C@@H](CCC(=O)OC)[C@@H]3C	268 µM	1.34 µM	200.3	Active	Active	Active	Not Active	Active	
C=Cc1c(C)c2cc3nc(c(CC(=O)OC)c4[nH]c(cc5nc(cc1[nH]2)C(C)=C5CC)c(C)c4C(=O)OC)[C@@H](CCC(=O)N[C@@H](CCCCN)C(=O)OC)[C@@H]3C	> 400 µM	26.2 µM	>15.3	Active	Active	Active	Not Active	Active	
C=Cc1c(C)c2cc3nc(c(CC(=O)N[C@@H](CC(=O)O)C(=O)O)c4[nH]c(cc5nc(cc1[nH]2)C(C)=C5CC)c(C)c4C(=O)OC)[C@@H](CCC(=O)OC)[C@@H]3C	373 µM	4 µM	93.4	Active	Active	Not Active	Active	Active	
C=Cc1c(C)c2cc3nc(c(CC(=O)N[C@@H](CCCCN)C(=O)OC)c4[nH]c(cc5nc(cc1[nH]2)C(C)=C5CC)c(C)c4C(=O)OC)[C@@H](CCC(=O)OC)[C@@H]3C	> 400 µM	28.8 µM	>13.9	Active	Active	Active	Not Active		18
C=Cc1c(C)c2cc3nc(c(CC(=O)O)c4[nH]c(cc5nc(cc1[nH]2)C(C)=C5CC)c(C)c4C(=O)O)[C@@H](CCC(=O)O)[C@@H]3C [CHLORIN E6]	> 400 µM	20.8 µM	>19.2	Active	Active	Not Active	Not Active	Active	
C=Cc1c(C)c2cc3nc(c(CC(=O)OC)c4[nH]c(cc5nc(cc1[nH]2)C(C)=C5CC)c(C)c4C(=O)N[C@@H](CC(=O)O)C(=O)O)[C@@H](CCC(=O)OC)[C@@H]3C	285 µM	0.61 µM	466.6	Active	Active	Active	Active	Active	
